Data: ChEMBL document CHEMBL2057177, “Analogues of fenarimol are potent inhibitors of Trypanosoma cruzi and are efficacious in a murine model of Chagas disease” (J Med Chem, 2012)
Converted amounts (≈) assume the structure as drawn. The source made the active and inactive calls. The rule behind the calls is not given here.

Legend:
[1] = Kinetic solubility of the compound at pH 6.5 by nephelometric analysis; type: physicochemical; conditions: buffer, read-out: Kinetic_solubility
[2] = Elimination half life in Sprague-Dawley rat at 4.8 mg/kg, iv; type: ADME, organism-based; design: dose 4.8 mg/kg, route intravenous; conditions: in vivo, read-out: beta t1/2 (converted)
Method in brief: (§1)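 Overnight-fasted male Sprague–Dawley rats (272–320 g), n = 2 per route. IV dose given as a 10 min jugular infusion in aqueous solution; oral dose by gavage as aqueous suspension. Arterial blood taken via carotid cannula up to 24 h. Plasma measured by LC-MS after acetonitrile precipitation. Noncompartmental analysis. Blood clearance = plasma clearance divided by in vitro blood/plasma ratio. Bioavailability from mean dose-normalised AUC0–inf, oral versus IV.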

CYP3A4/5 = CYP3A4/5 (Homo sapiens, UniProt P08684+P20815); assay: Inhibition of CYP3A4/5 in human liver microsomes; type: ADME, Microsome
Trypanosoma cruzi [3] = assay: Antitrypanosomal activity against trypomastigotes of Trypanosoma cruzi Tulahuen expressing the beta- galactosidase gene infected rat L6 cells after 96 hrs; type: functional, organism-based; conditions: L6, 96 h
Method in brief: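 Tulahuén trypomastigotes expressing β-galactosidase, maintained by serial passage in L6 cells. L6 cells seeded and left 24 h at 37 °C, 5% CO2, then infected at MOI 3 for 48 h. Compound exposure 96 h, benznidazole control. CPRG with 0.3% Nonidet P-40 added, absorbance at 530 nm after 4−6 h. IC50 taken from % inhibition curve; mean of at least two assays.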

[4] = Apparent volume of distribution at steady state in Sprague-Dawley rat at 4.8 mg/kg, iv; type: ADME, organism-based; design: dose 4.8 mg/kg, route intravenous; conditions: in vivo, read-out: Vdss(app); method in brief: as §1
[5] = Oral bioavailability in Sprague-Dawley rat at 15.7 mg/kg; type: ADME, organism-based; conditions: in vivo; method in brief: as §1
[6] = Blood Clearance in Sprague-Dawley rat at 4.8 mg/kg, iv; type: ADME, organism-based; design: dose 4.8 mg/kg, route intravenous; conditions: whole blood; method in brief: as §1
Trypanosoma cruzi [7] = assay: Antitrypanosomal activity against trypomastigotes of Trypanosoma cruzi Tulahuen infected in Swiss mouse model of chagas disease assessed as decrease in parasite level in blood at 20 mg/kg, po administered 8 days after post infection qd for 5 days; design: scale not given: the % may be the effect or the level left
Trypanosoma cruzi [8] = assay: Antitrypanosomal activity against trypomastigotes of Trypanosoma cruzi Tulahuen infected in Swiss mouse model of chagas disease assessed as decrease in parasite level in blood at 50 mg/kg, po administered 8 days after post infection qd for 5 days; type: functional; design: scale not given: the % may be the effect or the level left
Method in brief: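 Female outbred Swiss mice, about 8 weeks old, infected ip with Tulahuén parasites; five mice per group. Daily dosing starts day 8 post-infection. Oral doses given by gavage in HPMC vehicle (0.5% HPMC, 0.4% Tween 80, 0.5% benzyl alcohol); ip doses in PBS with 0.4% Tween 80 and 10% PEG400. Tail-prick blood taken days 8, 9, 12, 14, 16, 19 and 27 post-infection, red cells lysed, and live trypomastigotes counted by hemocytometer. % efficacy = (vehicle mean − treated mean)/vehicle mean × 100. Survival recorded as surviving/infected-and-treated.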

L6 = assay: Cytotoxicity against rat L6 cells after 72 hrs by Alamar Blue assay; type: cell-based; conditions: L6, 72 h
Method in brief: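 L6 rat skeletal myoblasts in RPMI 1640 with 10% FBS. Exposed to compound for 72 h, seven-point serial dilutions in triplicate. Alamar Blue read at 570 and 630 nm. IC50 is the mean of at least two assays; podophyllotoxin used as control.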

[9] = Plasma concentration in Swiss mouse at 20 mg/kg, po after 8 hrs; type: ADME, organism-based; design: dose 20 mg/kg, route oral
Method in brief: (§2)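 Nonfasted male Swiss outbred mice (23.8–39.9 g), fed throughout. Dosed by oral gavage as solution or suspension in aqueous vehicle. Plasma assayed by LC-MS against blank-plasma standards after acetonitrile precipitation; LLOQ 0.001–0.015 μM.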

[10] = Plasma concentration in Swiss mouse at 10 mg/kg, po after 8 hrs; type: ADME, organism-based; design: dose 10 mg/kg, route oral; method in brief: as §2
Trypanosoma cruzi [11] = assay: Antitrypanosomal activity against trypomastigotes of Trypanosoma cruzi Tulahuen infected in Swiss mouse model of chagas disease assessed as increase of host survival at 50 mg/kg, po administered 8 days after post infection qd for 5 days; type: functional, organism-based; design: dose 50 mg/kg
[12] = Plasma concentration in Swiss mouse at 50 mg/kg, po after 24 hrs; type: ADME, organism-based; design: dose 50 mg/kg, route oral; method in brief: as §2
Trypanosoma cruzi [13] = assay: Antitrypanosomal activity against trypomastigotes of Trypanosoma cruzi Tulahuen infected in Swiss mouse model of chagas disease assessed as increase of host survival at 20 mg/kg, po administered 8 days after post infection qd for 5 days; type: functional, organism-based; design: dose 20 mg/kg
[14] = Elimination half life in Sprague-Dawley rat at 4.2 mg/kg, iv; type: ADME, organism-based; design: dose 4.2 mg/kg, route intravenous; conditions: in vivo, read-out: beta t1/2 (converted); method in brief: as §1
[15] = Apparent volume of distribution at steady state in Sprague-Dawley rat at 4.2 mg/kg, iv; type: ADME, organism-based; design: dose 4.2 mg/kg, route intravenous; conditions: in vivo, read-out: Vdss(app); method in brief: as §1
[16] = Plasma concentration in Swiss mouse at 10 mg/kg, po after 1 hr; type: ADME, organism-based; design: dose 10 mg/kg, route oral; method in brief: as §2
[17] = Plasma concentration in Swiss mouse at 100 mg/kg, po after 8 hrs; type: ADME, organism-based; design: dose 100 mg/kg, route oral
Method in brief: (§3)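 Nonfasted male Swiss Outbred mice weighing 23.8−39.9 g, with food and water freely available, dosed by oral gavage as an aqueous solution or suspension. Plasma proteins precipitated with acetonitrile and compound quantified by LC-MS against standards made in blank mouse plasma. Lower limit of quantitation 0.001−0.015 μM.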

[18] = Blood Clearance in Sprague-Dawley rat at 4.2 mg/kg, iv; type: ADME, organism-based; design: dose 4.2 mg/kg, route intravenous; conditions: whole blood; method in brief: as §1
[19] = Plasma concentration in Swiss mouse at 100 mg/kg, po after 1 hr; type: ADME, organism-based; design: dose 100 mg/kg, route oral; method in brief: as §3
[20] = Plasma concentration in Swiss mouse at 50 mg/kg, po after 8 hrs; type: ADME, organism-based; design: dose 50 mg/kg, route oral; method in brief: as §2
[21] = Plasma concentration in Swiss mouse at 20 mg/kg, po after 1 hr; type: ADME, organism-based; design: dose 20 mg/kg, route oral; method in brief: as §2
[22] = Oral bioavailability in Sprague-Dawley rat at 15.2 mg/kg; type: ADME, organism-based; conditions: in vivo; method in brief: as §1
[23] = Plasma concentration in Swiss mouse at 50 mg/kg, po after 1 hr; type: ADME, organism-based; design: dose 50 mg/kg, route oral; method in brief: as §2
[24] = Therapeutic index, ratio of IC50 for rat L6 cells to IC50 for trypomastigotes of Trypanosoma cruzi Tulahuen; type: cell-based; conditions: read-out: Ratio IC50
Trypanosoma cruzi [25] = assay: Antitrypanosomal activity against trypomastigotes of Trypanosoma cruzi Tulahuen infected in Swiss mouse model of chagas disease assessed as decrease in parasite level in blood at 100 mg/kg, po administered 8 days after post infection qd for 5 days; type: functional; design: scale not given: the % may be the effect or the level left

Work on `CC(C)Oc1ncc(C(O)(c2cccnc2)c2ccc(Cl)cc2F)cn1` (racemic) yielded a solubility kinetic [1] of 12.5 µg/mL (≈ 33.4 µM), a half-life [2] of 11.3 h and an IC50 (CYP3A4/5) of 4400 nM. It also gave an IC50 (Trypanosoma cruzi [3]) of 8 nM, a Vd [4] of 9.1 L/kg and a bioavailability [5] of 7.4%. The clearance [6] was 73.9 mL/min/kg.
Compound `NC(=O)c1cccc(C(O)(c2ccc(Cl)cc2)c2cccnc2)c1` (racemic) has an Activity (Trypanosoma cruzi [7]) of 0%, an Activity (Trypanosoma cruzi [8]) of 65% and a solubility kinetic [1] of 50 µg/mL (≈ 148 µM). For the same compound, the IC50 (L6) was > 100000 nM, the concentration at 8 h [9] was 1.9 µM and the IC50 (CYP3A4/5) was 2600 nM. The concentration at 8 h [10] was 0.4 µM, the Activity (Trypanosoma cruzi [11]) was “Active” and the IC50 (Trypanosoma cruzi [3]) was 30 nM. The concentration at 24 h [12] was 0.06 µM, the Activity (Trypanosoma cruzi [13]) was “Active” and the half-life [14] was 6.1 h. For the same compound, the Vd [15] was 3.6 L/kg, the concentration at 1 h [16] was 6.8 µM and the concentration at 8 h [17] was 6.5 µM. It also gave a clearance [18] of 18.9 mL/min/kg, a concentration at 1 h [19] of 19.5 µM and a concentration at 8 h [20] of 15.9 µM. It also gave a concentration at 1 h [21] of 10.3 µM, a bioavailability [22] of 95% and a concentration at 1 h [23] of 13.7 µM. The selectivity ratio [24] was > 500 and the Activity (Trypanosoma cruzi [25]) was >95%.
